Data from ChEMBL document CHEMBL1133180 (2000).

Experiments:
Mus musculus [1] = organism: Mus musculus; assay: Latency time on 1st day of mouse passive-avoidance test.; also: test concentration or dose not given here; assay type: functional
In short: (§1)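 Mouse light/dark step-through test with a pitfall floor: entering the dark room drops the mouse 40 cm into 10 °C water. Mice not entering within 60 s are excluded. Dosing is sc 20 min before training, in saline or DMSO/H2O vehicle.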

Mus musculus [2] = assay: Minimal effective s.c. dose to reverse Scopolamine induced amnesia in mouse passive-avoidance test.
Mus musculus [3] = organism: Mus musculus; assay: Change in the latency time on day 1 to that of day 2; assay type: functional
In short: as §1, with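 “water. Latencies in s are taken at training and at retention 24 h later, capped at 120 s.” for “water.”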

Mus musculus [4] = organism: Mus musculus; assay: Latency time on 2nd (post-treatment) day of mouse passive-avoidance test.; assay type: functional
In short: as §1, with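 “water. Latencies in s are taken at training and at retention 24 h later, capped at 120 s.” for “water.”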

Mus musculus [5] = assay: Minimal effective dose to reverse Scopolamine induced amnesia, when given ip in mouse passive avoidance test; assay type: functional
In short: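 Mouse passive avoidance (light/dark box) with a pitfall floor: entering the dark room drops the mouse 40 cm into 10 °C water. Test drugs were given in a 1-to-10 dilution series 20 min before training. […] Retention was tested at 24 h, with a 120 s maximum. Mice not entering within 60 s at training were excluded. The read-out is the retention minus training latency (s).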

Mus musculus [6] = assay: Minimal effective dose to reverse Scopolamine induced amnesia, when given sc in mouse passive avoidance test; Dose limited by solubility problems; assay type: functional

Structure (SMILES): O=C1CC[C@@H]2CN(S(=O)(=O)c3ccc(F)cc3)CCN12
- Latency time (Mus musculus [1]): 19.7 s
- Dose (Mus musculus [2]): 0.001 mg/kg
- Delta latency time (Mus musculus [3]): 93.8 s
- Latency time (Mus musculus [4]): 104.4 s

Structure (SMILES): O=C1CC[C@@H]2CN(Cc3ccc(F)cc3)CCN12
- Dose (Mus musculus [2]): >10 mg/kg

Structure (SMILES): O=C(c1ccc(F)cc1)N1CCN2C(=O)CC[C@@H]2C1
- Latency time (Mus musculus [1]): 11.7 s
- Dose (Mus musculus [2]): 10 mg/kg
- Delta latency time (Mus musculus [3]): 77.2 s
- Latency time (Mus musculus [4]): 88.9 s

Structure (SMILES): Cc1ccc(C(=O)N2CCN3C(=O)CC[C@@H]3C2)cc1
- Latency time (Mus musculus [1]): 15.6 s
- Dose (Mus musculus [2]): 1 mg/kg
- Delta latency time (Mus musculus [3]): 84.5 s
- Latency time (Mus musculus [4]): 100.1 s

Structure (SMILES): O=C1CC[C@@H]2CN(S(=O)(=O)c3ccc([N+](=O)[O-])cc3)CCN12
- Latency time (Mus musculus [1]): 13.8 s
- Dose (Mus musculus [2]): 10 mg/kg
- Delta latency time (Mus musculus [3]): 75.4 s
- Latency time (Mus musculus [4]): 89.2 s

Structure (SMILES): Cc1ccc(S(=O)(=O)N2CCN3C(=O)CC[C@@H]3C2)cc1
- Latency time (Mus musculus [1]): 15.1 s
- Dose (Mus musculus [2]): 1 mg/kg
- Delta latency time (Mus musculus [3]): 80.5 s
- Latency time (Mus musculus [4]): 95.6 s

Structure (SMILES): NC(=O)CN1CCCC1=O
- Latency time (Mus musculus [1]): 17.6 s
- Delta latency time (Mus musculus [3]): 91.2 s
- Dose (Mus musculus [5]): 30 mg/kg
- Latency time (Mus musculus [4]): 108.8 s

Structure (SMILES): COc1ccc(C(=O)N2CCN3C(=O)CC[C@@H]3C2)cc1
- Dose (Mus musculus [6]): >1 mg/kg

Structure (SMILES): O=C(c1ccc(Cl)cc1)N1CCN2C(=O)CC[C@@H]2C1
- Latency time (Mus musculus [1]): 18.3 s
- Dose (Mus musculus [2]): 10 mg/kg
- Delta latency time (Mus musculus [3]): 85.4 s
- Latency time (Mus musculus [4]): 103.7 s

Structure (SMILES): O=C(c1ccc([N+](=O)[O-])cc1)N1CCN2C(=O)CC[C@@H]2C1
- Latency time (Mus musculus [1]): 18 s
- Dose (Mus musculus [2]): 10 mg/kg
- Delta latency time (Mus musculus [3]): 78.2 s
- Latency time (Mus musculus [4]): 96.2 s

Structure (SMILES): O=C1CC[C@@H]2CN(S(=O)(=O)c3ccc(Cl)cc3)CCN12
- Dose (Mus musculus [6]): >0.1 mg/kg

Structure (SMILES): O=C1CC[C@@H]2CN(Cc3ccccc3)CCN12
- Latency time (Mus musculus [1]): 14.2 s
- Dose (Mus musculus [2]): 1 mg/kg
- Delta latency time (Mus musculus [3]): 63.2 s
- Latency time (Mus musculus [4]): 77.4 s

Structure (SMILES): COc1ccc(S(=O)(=O)N2CCN3C(=O)CC[C@@H]3C2)cc1
- Latency time (Mus musculus [1]): 14.8 s
- Dose (Mus musculus [2]): 0.1 mg/kg
- Delta latency time (Mus musculus [3]): 103.5 s
- Latency time (Mus musculus [4]): 118.3 s

Structure (SMILES): O=C1CC[C@@H]2CN(S(=O)(=O)c3ccccc3)CCN12
- Dose (Mus musculus [6]): >10 mg/kg

Structure (SMILES): O=C(c1ccccc1)N1CCN2C(=O)CC[C@@H]2C1
- Latency time (Mus musculus [1]): 16.8 s
- Dose (Mus musculus [2]): 1 mg/kg
- Delta latency time (Mus musculus [3]): 85.2 s
- Latency time (Mus musculus [4]): 102 s

Structure (SMILES): C[C@@H]1C[C@@H]2CN(C(=O)c3ccccc3)CCN2C1=O (relative stereo)
- Latency time (Mus musculus [1]): 17.7 s
- Dose (Mus musculus [2]): 1 mg/kg
- Delta latency time (Mus musculus [3]): 65.8 s
- Latency time (Mus musculus [4]): 83.5 s

Structure (SMILES): C[C@H]1C[C@@H]2CN(C(=O)c3ccccc3)CCN2C1=O (relative stereo)
- Latency time (Mus musculus [1]): 14.3 s
- Dose (Mus musculus [2]): 1 mg/kg
- Delta latency time (Mus musculus [3]): 85.2 s
- Latency time (Mus musculus [4]): 99.5 s

Structure (SMILES): C[C@H]1C[C@@H]2CN(C(=O)c3ccc(F)cc3)CCN2C1=O (relative stereo)
- Latency time (Mus musculus [1]): 21.8 s
- Dose (Mus musculus [2]): 0.1 mg/kg
- Delta latency time (Mus musculus [3]): 85.6 s
- Latency time (Mus musculus [4]): 107.4 s

Structure (SMILES): C[C@@H]1C[C@@H]2CN(S(=O)(=O)c3ccc(F)cc3)CCN2C1=O (relative stereo)
- Latency time (Mus musculus [1]): 21.9 s
- Dose (Mus musculus [2]): 0.1 mg/kg
- Delta latency time (Mus musculus [3]): 96.5 s
- Latency time (Mus musculus [4]): 118.4 s

Structure (SMILES): C[C@H]1C[C@@H]2CN(S(=O)(=O)c3ccccc3)CCN2C1=O (relative stereo)
- Latency time (Mus musculus [1]): 18.3 s
- Dose (Mus musculus [2]): 10 mg/kg
- Delta latency time (Mus musculus [3]): 73 s
- Latency time (Mus musculus [4]): 91.3 s

Structure (SMILES): C[C@H]1C[C@@H]2CN(S(=O)(=O)c3ccc(F)cc3)CCN2C1=O (relative stereo)
- Latency time (Mus musculus [1]): 16.9 s
- Dose (Mus musculus [2]): 0.1 mg/kg
- Delta latency time (Mus musculus [3]): 78 s
- Latency time (Mus musculus [4]): 94.9 s

Structure (SMILES): C[C@@H]1C[C@@H]2CN(S(=O)(=O)c3ccccc3)CCN2C1=O (relative stereo)
- Latency time (Mus musculus [1]): 13.6 s
- Dose (Mus musculus [2]): 1 mg/kg
- Delta latency time (Mus musculus [3]): 78.5 s
- Latency time (Mus musculus [4]): 94.8 s

Structure (SMILES): C[C@@H]1C[C@@H]2CN(C(=O)c3ccc(F)cc3)CCN2C1=O (relative stereo)
- Latency time (Mus musculus [1]): 24 s
- Dose (Mus musculus [2]): 0.1 mg/kg
- Delta latency time (Mus musculus [3]): 80 s
- Latency time (Mus musculus [4]): 104 s

Structure (SMILES): CN1[C@@H]2C[C@@H](OC(=O)[C@H](CO)c3ccccc3)C[C@H]1[C@@H]1O[C@@H]12 [SCOPOLAMINE]
- Delta latency time (Mus musculus [3]): 27.9 s
- Dose (Mus musculus [5]): 1.5 mg/kg
- Latency time (Mus musculus [4]): 44.5 s
